28 compounds from ChEMBL document CHEMBL4177581, “The compound (3-{5-[(2,5-dimethoxyphenyl)amino]-1,3,4-thiadiazolidin-2-yl}-5,8-methoxy-2H-chromen-2-one) inhibits the prion protein conversion from PrPC to PrPSc with lower IC50 in ScN2a cells” (Bioorg Med Chem, 2017) can be followed below.

Structures are written as SMILES. Activity calls are given as the source filed them. No cut-off for these calls is given here.

For assay [1], the target named is T1, Major prion protein (Mesocricetus auratus, UniProt P04273). The assay can be described thus: Binding affinity to Syrian hamster PrPC assessed as inhibition of PrPC protein conversion to PrPSc by Western blot. Background: Immunoblotting shows a protein as a band on a membrane.
Assay [2] concerns the target Major prion protein (Mesocricetus auratus) (UniProt P04273). The assay can be described thus: Binding affinity to Syrian hamster PrPC assessed as inhibition of PrPC protein conversion to PrPSc by measuring PrPSc level relative to untreated control. The arrangement: concentration or dose not given beside the values.
The target of assay [3] is T1, Major prion protein. Nature of the assay: Binding affinity to Syrian hamster PrPC.
Assay [4] deals with ScN2a. Nature of the assay: Antiprion activity against mouse prion protein RML infected mouse ScN2a cells assessed as reduction in proteinase K-resistant PrPSc level at 10 to 100 uM incubated for 5 days followed by proteinase K digestion by Western blot method relative to control. It is filed as cell-based. The method, boiled down:
(§1)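 RML scrapie-infected mouse N2a (ScN2a) cells treated for 5 days at […]. Lysates were made in 0.5% NP-40/0.5% deoxycholate Tris-HCl pH 8 buffer and normalised to 1 mg/ml protein. They were digested with 20 µg/ml proteinase K for 1 h at 37 °C, stopped with PMSF, and pelleted at 100,000g. Pellets were immunoblotted with 6D11-biotin. DMSO and quinacrine controls set the normalised percent PrPSc change.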

Assay [5] is described as follows: Antiprion activity against mouse prion protein RML infected mouse ScN2a cells assessed as reduction in proteinase K-resistant PrPSc level incubated for 5 days followed by proteinase K digestion by Western blot method relative to control. As to conditions: 120 h. It is filed as cell-based. The method, boiled down:
as §1

Assay [6] deals with Major prion protein (Mesocricetus auratus) (UniProt P04273). The assay can be described thus: Binding affinity to C-terminal 6x-His-tagged Syrian hamster PrPC (90 to 232 residues) by 15N-HSQC NMR spectroscopy. The method, boiled down: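 Uniformly 15N-labelled Syrian hamster PrPC residues 90–232 was titrated with ligand at a 5:1 ligand/protein molar ratio. 15N-HSQC spectra were recorded, and binding was read as chemical shift changes and signal attenuation of residues.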
Sequence of Major prion protein (Mesocricetus auratus) (P04273 whole entry, the tested form may be a part): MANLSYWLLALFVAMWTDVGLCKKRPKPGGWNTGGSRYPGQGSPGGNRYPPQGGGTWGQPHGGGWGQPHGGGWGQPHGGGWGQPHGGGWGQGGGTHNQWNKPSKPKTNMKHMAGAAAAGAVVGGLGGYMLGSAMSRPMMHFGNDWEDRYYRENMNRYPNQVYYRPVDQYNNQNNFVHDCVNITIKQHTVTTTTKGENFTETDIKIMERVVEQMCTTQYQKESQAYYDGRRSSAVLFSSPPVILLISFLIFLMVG

T1 sequence (P04273 whole entry): as the sequence (P04273 whole entry, the tested form may be a part) above

One may read the EC50 as the concentration needed to bring the measured effect to its halfway point. Turning to `Cc1cccc2cc3c(N)c(C(=O)NC4CCCC4)sc3nc12`, in assay [1], the EC50 was found to be 7.37 µM. Besides, the Activity in assay [2] worked out at 41.9%.
On the same counts, the results for `CCCCNc1nc2ccccc2n1CC(=O)N1CCc2ccccc21` are 7.42 µM and 37.3%.
For orientation: Kd means the equilibrium constant for the complex coming apart. In general, IC50 refers to the concentration that gives 50% inhibition. `COc1ccc(OC)c(-c2nc(NC(=O)c3cc(OC)c(OC)c(OC)c3)sc2C)c1` yielded a Kd in assay [3] of 185 µM. The inhibition entry in assay [4] is “Active”. In addition, the IC50 in assay [5] was 75 µM.
With `O=C(CN1C(=O)COc2ccccc21)N1CCCc2ccccc21`, the concentration for a half-maximal effect (EC50) in assay [1] turned out to be 7.24 µM. Moreover, the Activity in assay [2] worked out at 57.5%.
With `COc1ccc(-c2cnc(N)nc2C)cc1OC`, the inhibition result in assay [4] was “Active”. Moreover, in assay [5], the IC50 stood at 35 µM.
On to `CC1Cc2ccccc2N1C(=O)COc1ncnc2sccc12` (stereo unspecified), for which the EC50 in assay [1] was 7.17 µM. The Activity in assay [2] was 67.4%.
For `O=C(CN1C(=O)c2cccc3cccc1c23)N[C@@H]1C[C@H]2CC[C@@H]1C2`, in assay [1], the EC50 worked out at 7.18 µM. In assay [2], the Activity came to 65%.
Consider `O=C(CSc1ncnc2sc3c(c12)CCC3)NCC1CCCO1` (stereo unspecified), for which, in assay [1], the EC50 is 7.02 µM.
Consider `COc1ccc(OC)c(Nc2nnc(-c3cc4cccc(OC)c4oc3=O)s2)c1`, for which the dissociation constant Kd in assay [3] worked out at 46.4 µM. The inhibition entry in assay [4] is “Active”. In addition, in assay [5], the IC50 stood at 20 µM.
On to `COc1ccc(-c2cnc(N)nc2-c2ccc(OC)cc2)cc1`, for which the inhibition entry in assay [4] is “Active”. The IC50 in assay [5] worked out at 35 µM.
Take `O=C(CCc1nc2ccccc2c(=O)[nH]1)NC1CCCc2ccccc21` (stereo unspecified): the 50% effective concentration (EC50) in assay [1] amounted to 7.18 µM. Moreover, the Activity in assay [2] stood at 65%.
For the compound `Cc1cccc2cc(C#N)c(N3CCCN(C(=O)C4CCC4)CC3)nc12`, the EC50 in assay [1] is 7.29 µM. In addition, the Activity in assay [2] is 50.6%.
On the same counts, the results for `N#Cc1c(NC(=O)c2cc3c(s2)CCCC3)sc2c1CCCC2` are 7.17 µM and 66.9%.
Compound `Cc1cc2cc3c(cc2nc1SCCN1CCCCC1)OCCO3` gave an equilibrium dissociation constant (Kd) in assay [3] of 50.8 µM. The EC50 in assay [1] is 7.32 µM. Further, the Activity in assay [2] turned out to be 47.4%.
`C=CNC(=O)NC(C)=O`: in assay [1], the EC50 was determined as 7.24 µM. Further, in assay [2], the Activity is 56.7%.
In turn, `O=C(CC1CNc2ccccc21)NC1CCc2ccccc2C1` (stereo unspecified) returned a Kd in assay [3] of 48.6 µM. Moreover, the EC50 in assay [1] came out at 7.25 µM. Moreover, in assay [2], the Activity is 55.3%.
With `C[C@@H]1CCCCN1CC(=O)N[C@@H]1S[C@H]2CCCC[C@@H]2[C@H]1C#N`, the EC50 in assay [1] worked out at 7.23 µM. Moreover, the Activity in assay [2] was found to be 58.8%.
Consider `CC1CCCCC1NC(=O)COc1ncnc2sc3c(c12)CCC3` (stereo unspecified), for which, in assay [1], the EC50 is 7.16 µM. Moreover, the Activity in assay [2] worked out at 68.8%.
On the same counts, the results for `O=C(NC1CCCC1)C1CCCN1C(=O)Nc1ccccc1` (stereo unspecified) are 7.19 µM and 63.2%.
For `O=C(CN1CCc2ccccc21)[C@H]1COc2cc3c(cc21)CCC3`, the Activity in assay [2] was found to be 63.7%.
Consider `CCC[C@@H]1Nc2ccccc2N1CC(=O)N1CCCc2ccccc21`, for which the concentration for a half-maximal effect (EC50) in assay [1] came to 7.17 µM. The Activity in assay [2] was found to be 67.2%.
Take `O=C(CN1C(=O)N[C@@]2(CCCc3ccccc32)C1=O)N1CCCCC1`: in assay [1], the EC50 is 7.17 µM. Moreover, the Activity in assay [2] came to 67.1%.
On to `CN1/C(=C/C(=O)Nc2cccs2)c2ccccc2CC1(C)C`, for which the EC50 in assay [1] turned out to be 7.24 µM. Moreover, the Activity in assay [2] is 57.4%.
Compound `COc1ccc(-c2nc(N)sc2-c2ccc(OC)cc2)cc1` yielded a Kd in assay [3] of 15.5 µM. Also, the inhibition entry in assay [4] was “Active”. For the same compound, the IC50 in assay [5] was over 100 µM.
In the case of `O=C(COC(=O)c1c2c(nc3ccccc13)CCC2)NC1CCCC1`, in assay [1], the EC50 is 7.2 µM. In assay [2], the Activity was 62.9%.
On the same counts, the results for `O=C(N[C@@H]1CCc2ccccc2C1)C(=O)O[C@@H]1C=CCc2ccccc21` are 7.27 µM and 53%.
For `CCC(C)C(NC(=O)c1ccccc1)C(=O)N1CCc2ccccc21` (stereo unspecified), the Kd in assay [3] was 51.2 µM. Further, the result in assay [6] was Active. Besides, in assay [1], the EC50 is 7.43 µM. In addition, the Activity in assay [2] was 36.8%.
Consider `COc1ccc(-c2nc(N)sc2C)c(OC)c1`, for which the inhibition entry in assay [4] was “Active”. Moreover, the IC50 in assay [5] was 35 µM.
